Test results from ChEMBL document CHEMBL1148481, “Linker length modulates DNA cross-linking reactivity and cytotoxic potency of C8/C8' ether-linked C2-exo-unsaturated pyrrolo[2,1-c][1,4]benzodiazepine (PBD) dimers” (J Med Chem, 2004).

What was measured:
Nucleic Acid [1] = assay: Compound dose required to induce 50 percent cross linking in naked plasmid pBR322 DNA following incubation with agent for 2 hours at 37 degree C; type: functional
In short: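 Denatured at 90 °C for 2.5 min in 30% DMSO and run on 0.8% agarose, 40 V, 14–16 h. Autoradiography and laser densitometry of double- vs single-stranded bands gave dose–response curves; mean of ≥3 experiments.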

Nucleic Acid [2] = assay: Thermal stabilization of duplex form of calf thymus DNA after incubation for 4 hours; type: functional; settings: Bos taurus
In short: (§1)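 UV melting of calf thymus DNA (100 μM phosphate, 50 μM bp) with ligand at 20 μM (ligand:DNA 1:5) in pH 7.00 buffer (10 mM sodium phosphate, 1 mM EDTA), ≤0.6% v/v MeOH with correction. Samples were preincubated at 37 °C for the stated time, heated at 1 °C/min over 45–98 °C and monitored at 260 nm. ΔTm is the midpoint shift versus free DNA, from at least three determinations.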

Nucleic Acid [3] = assay: Thermal stabilization of duplex form of calf thymus DNA after incubation for 0 hours; type: functional; settings: Bos taurus; in short: as §1
K562 [4] = assay: Inhibitory concentration against human K562 leukemia cells following incubation for 1 hour; type: functional, cell-based; settings: K562, 1 h
In short: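 K562 cells in RPMI 1640 with 10% FCS and 2 mM glutamine were exposed to drug for 1 h at 37 °C in the dark, then washed. They were plated at 10⁴ cells/well (8 wells per sample) and grown 4 days. MTT was added for 5 h, formazan dissolved in DMSO, and OD read at 550 nm. IC50 is the dose reducing OD to 50% of control.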

Nucleic Acid [5] = assay: Thermal stabilization of duplex form of calf thymus DNA after incubation for 18 hours; type: functional; settings: Bos taurus; in short: as §1
[6] = Compound was tested for percentage inhibition of restriction endonuclease BamH1 enzyme at a concentration of 25 uM;Inhibited
K562 [7] = assay: Dose required to induce 50 percent decrease in tail moment of the DNA of K562 cells following a 1 hour treatment; type: functional, Homo sapiens
In short: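 Alkaline Comet assay in K562 cells after 1 h drug exposure, done on ice in subdued light. Cells were irradiated (10 Gy), embedded in agarose, lysed 1 h at pH 10.5, held in alkali 45 min and electrophoresed 25 min at pH 12.5. Slides were propidium iodide stained; 25 cells per duplicate slide. Value is the dose giving 50% decrease in tail moment relative to irradiated controls.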

[8] = Compound was tested for inhibition of restriction endonuclease BamH1 enzyme at a concentration of 17.5 uM;Inhibited
In short: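 BamHI protection assay: a 512-bp PvuII plasmid fragment with a single BamHI site (500 ng) was incubated with the PBD (methanol stock 10 mM) for 16 h at 37 °C. It was then digested with BamHI (10 units) for 1 h at 37 °C. Cut and uncut DNA were resolved on a 1% agarose TBE gel, stained with ethidium bromide, and the cut fraction was quantified versus dose.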

inhibition [6] | SMILES | C50 (Nucleic Acid [1]) | ΔTm (Nucleic Acid [2]) | ΔTm (Nucleic Acid [3]) | IC50 (K562 [4]) | ΔTm (Nucleic Acid [5]) | C50 (K562 [7]) | Activity [8]
– | COc1cc2c(cc1OCCCCCOc1cc3c(cc1OC)C(=O)N1CCC[C@H]1C=N3)N=C[C@@H]1CCCN1C2=O | 0.07 µM | 5.9 °C | 3.3 °C | 500 nM | 9.4 °C | – | –
12% | Cc1ccc2c(c1O)NC(O)C1CC(/C=C/C(N)=O)=CN1C2=O (stereo not drawn) | – | – | – | – | – | – | –
– | C=C1C[C@H]2C=Nc3cc(OCCCOc4cc5c(cc4OC)C(=O)N4CC(=C)C[C@H]4C=N5)c(OC)cc3C(=O)N2C1 [SJG-136] | 0.045 µM | 31.9 °C | 25.7 °C | 43 nM | 33.6 °C | 0.03 µM | Inhibited
